Experimental data published in ChEMBL document CHEMBL1121480, “Conversion of ergolines to hexahydro- and octahydrobenzo[f]quinolines (depyrroloergolines)” (1980).

How the values were obtained:
Assay type in all cases: functional
Rattus norvegicus [1] = assay: Evaluated for the prolactin inhibition at the dose 50 ug/kg administered intraperitoneally; settings: ip
Method in brief: (§1)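 Reserpinized male rats given 50 μg/kg ip; serum prolactin (ng/mL) measured by the method of Clemens et al. against vehicle controls; % inhibition from treated vs control means; mean ± SEM of 10 rats; significance versus control.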

Rattus norvegicus [2] = assay: Evaluated for the prolactin inhibition at the dose 50 ug/kg administered intraperitoneally (treatment); method in brief: as §1
Rattus norvegicus [3] = assay: Evaluated for the Average turns per first 15 minutes after administration of 1 mg/kg intraperitoneally; settings: route intraperitoneal
Rattus norvegicus [4] = assay: Evaluated for the rat turning after administration of 1 mg/kg intraperitoneally; settings: route intraperitoneal

| SMILES | inhibition in vivo at 0.05 mg/kg (Rattus norvegicus [1]) [%] | serum prolactin level (Rattus norvegicus [2]) [ng/mL] | Average turns/first 15 min (Rattus norvegicus [3]) | Rat turning (Rattus norvegicus [4]) [%] |
| --- | --- | --- | --- | --- |
| CC1=C[C@@H]2c3ccccc3CC[C@H]2N(C)C1.O=C(O)C(=O)O [DEPYRROLO AGROCLAVINE] | 9 | 35.2 | 0 | 0 |
| CC1=C[C@@H]2c3cccc4[nH]cc(c34)C[C@H]2N(C)C1 [AGROCLAVINE] | 63 | 11.7 | 95 | 100 |
| CCCN1C[C@H](CSC)C[C@@H]2c3ccccc3CC[C@H]21.O=C(O)C(=O)O [DEPYRROLO PERGOLIDE] | 35 | 11.6 | 48 | 67 |
| C[C@@H](CO)NC(=O)[C@@H]1C=C2c3cccc4[nH]cc(c34)C[C@H]2N(C)C1.O=C(O)/C=C\C(=O)O [ERGONOVINE MALEATE] | 36 | 11.7 | 0 | 0 |
| CCCN1C[C@H](CSC)C[C@@H]2c3cccc4[nH]cc(c34)C[C@H]21 [PERGOLIDE] | 95 | 1.6 | 102 | 100 |
| C[C@@H](CO)NC(=O)C1C=C2c3ccccc3CC[C@H]2N(C)C1 (some centres undefined) [DEPYRROLO ERGONOVINE] | -24 | 28.4 | 0 | 0 |
